Experimental data as given in ChEMBL document CHEMBL4330069, “Boosting the efficacy of anti-MRSA β-lactam antibiotics via an easily accessible, non-cytotoxic and orally bioavailable FtsZ inhibitor” (Eur J Med Chem, 2019).
≈ marks a conversion by molar mass, not a printed value. Calls of active or inactive are those of the source.

Key:
Staphylococcus aureus [1] = test: Antibacterial activity against multidrug-resistant Staphylococcus aureus ATCC 43300 infected in BALB/C mouse assessed as mouse survival at 50 mg/kg, ip bid measured after 5 days relative to control; format: functional
Staphylococcus aureus [2] = test: Antibacterial activity against multidrug-resistant Staphylococcus aureus isolate 358 by broth microdilution assay; format: functional
How it was run: (§1)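 Broth microdilution MIC per CLSI guidelines against clinical MRSA isolates, for β-lactams and test compound alone and in combination. Compounds were dissolved in DMSO. Growth was read by eye, in duplicate. FIC index = FIC(compound) + FIC(drug); synergy defined as FIC index ≤0.5.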

Staphylococcus aureus [3] = test: Antibacterial activity against multidrug-resistant Staphylococcus aureus isolate 254 by broth microdilution assay; format: functional; how it was run: as §1
Staphylococcus aureus [4] = test: Antibacterial activity against multidrug-resistant Staphylococcus aureus isolate 2895 by broth microdilution assay; format: functional; how it was run: as §1
Staphylococcus aureus [5] = test: Antibacterial activity against multidrug-resistant Staphylococcus aureus isolate 2919 by broth microdilution assay; format: functional; how it was run: as §1
Staphylococcus aureus [6] = test: Antibacterial activity against multidrug-resistant Staphylococcus aureus isolate 1449 by broth microdilution assay; format: functional; how it was run: as §1
Staphylococcus aureus [7] = test: Antibacterial activity against multidrug-resistant Staphylococcus aureus isolate 200 by broth microdilution assay; format: functional; how it was run: as §1
Staphylococcus aureus [8] = test: Antibacterial activity against multidrug-resistant Staphylococcus aureus isolate 3332 by broth microdilution assay; format: functional; how it was run: as §1
Staphylococcus aureus [9] = test: Antibacterial activity against multidrug-resistant Staphylococcus aureus isolate 3267 by broth microdilution assay; format: functional; how it was run: as §1
Staphylococcus aureus [10] = test: Antibacterial activity against multidrug-resistant Staphylococcus aureus isolate 3580 by broth microdilution assay; format: functional; how it was run: as §1
Staphylococcus aureus [11] = test: Antibacterial activity against multidrug-resistant Staphylococcus aureus isolate 2224 by broth microdilution assay; format: functional; how it was run: as §1
Staphylococcus aureus [12] = test: Antibacterial activity against multidrug-resistant Staphylococcus aureus isolate 774 by broth microdilution assay; format: functional; how it was run: as §1
Staphylococcus aureus [13] = test: Antibacterial activity against multidrug-resistant Staphylococcus aureus isolate 1749 by broth microdilution assay; format: functional; how it was run: as §1
Staphylococcus aureus [14] = test: Antibacterial activity against multidrug-resistant Staphylococcus aureus isolate 1344 by broth microdilution assay; format: functional; how it was run: as §1
Staphylococcus aureus [15] = test: Antibacterial activity against multidrug-resistant Staphylococcus aureus isolate 757 by broth microdilution assay; format: functional; how it was run: as §1
Staphylococcus aureus [16] = test: Antibacterial activity against multidrug-resistant Staphylococcus aureus isolate 2901 by broth microdilution assay; format: functional; how it was run: as §1
Staphylococcus aureus [17] = test: Antibacterial activity against multidrug-resistant Staphylococcus aureus isolate 3411 by broth microdilution assay; format: functional; how it was run: as §1
Staphylococcus aureus [18] = test: Antibacterial activity against multidrug-resistant Staphylococcus aureus isolate 231 by broth microdilution assay; format: functional; how it was run: as §1
Staphylococcus aureus [19] = test: Antibacterial activity against multidrug-resistant Staphylococcus aureus isolate 85 by broth microdilution assay; format: functional; how it was run: as §1
Staphylococcus aureus [20] = test: Antibacterial activity against multidrug-resistant Staphylococcus aureus isolate 2490 by broth microdilution assay; format: functional; how it was run: as §1
Staphylococcus aureus [21] = test: Antibacterial activity against multidrug-resistant Staphylococcus aureus isolate 2973 by broth microdilution assay; format: functional; how it was run: as §1
Staphylococcus aureus [22] = test: Antibacterial activity against multidrug-resistant Staphylococcus aureus isolate 2516 by broth microdilution assay; format: functional; how it was run: as §1
Staphylococcus aureus [23] = test: Antibacterial activity against multidrug-resistant Staphylococcus aureus ATCC 43300 infected in BALB/C mouse assessed as mouse survival at 25 mg/kg, ip bid measured on day 4 post infection (reference value: 50%); format: functional
Staphylococcus aureus [24] = test: Antibacterial activity against multidrug-resistant Staphylococcus aureus isolate 3589 by broth microdilution assay; format: functional; how it was run: as §1
Staphylococcus aureus [25] = test: Antibacterial activity against multidrug-resistant Staphylococcus aureus isolate 417 by broth microdilution assay; format: functional; how it was run: as §1
Staphylococcus aureus [26] = test: Antibacterial activity against multidrug-resistant Staphylococcus aureus ATCC 43300 infected in BALB/C mouse assessed as mouse survival at 50 mg/kg, ip bid measured after 5 days; format: functional, organism-based
Staphylococcus aureus [27] = test: Antibacterial activity against multidrug-resistant Staphylococcus aureus isolate 1136 by broth microdilution assay; format: functional; how it was run: as §1
Staphylococcus aureus [28] = test: Antibacterial activity against multidrug-resistant Staphylococcus aureus isolate 1402 by broth microdilution assay; format: functional; how it was run: as §1
Staphylococcus aureus [29] = test: Antibacterial activity against multidrug-resistant Staphylococcus aureus isolate 1717 by broth microdilution assay; format: functional; how it was run: as §1
Staphylococcus aureus [30] = test: Antibacterial activity against multidrug-resistant Staphylococcus aureus isolate 2728 by broth microdilution assay; format: functional; how it was run: as §1
Staphylococcus aureus [31] = test: Antibacterial activity against multidrug-resistant Staphylococcus aureus isolate 256 by broth microdilution assay; format: functional; how it was run: as §1

## CCCCCCCCCNc1ccc(F)c(C(N)=O)c1F.Cl
Staphylococcus aureus [1]
  Activity: 33%

## CO/N=C(\C(=O)N[C@@H]1C(=O)N2C(C(=O)O)=C(COC(N)=O)CS[C@H]12)c1ccco1 [CEFUROXIME]
Staphylococcus aureus [2]
  MIC: 2 µg/mL (≈ 4.71 µM)
Staphylococcus aureus [3]
  MIC: 1020 µg/mL (≈ 2410 µM)
Staphylococcus aureus [4]
  MIC: 64 µg/mL (≈ 151 µM)
Staphylococcus aureus [5]
  MIC: 16 µg/mL (≈ 37.7 µM)
Staphylococcus aureus [6]
  MIC: 2 µg/mL (≈ 4.71 µM)
Staphylococcus aureus [7]
  MIC: 2 µg/mL (≈ 4.71 µM)
Staphylococcus aureus [8]
  MIC: 512 µg/mL (≈ 1210 µM)
Staphylococcus aureus [9]
  MIC: 256 µg/mL (≈ 603 µM)
Staphylococcus aureus [10]
  MIC: 1020 µg/mL (≈ 2410 µM)
Staphylococcus aureus [11]
  MIC: 8 µg/mL (≈ 18.9 µM)
Staphylococcus aureus [12]
  MIC: 1020 µg/mL (≈ 2410 µM)
Staphylococcus aureus [13]
  MIC: 16 µg/mL (≈ 37.7 µM)
Staphylococcus aureus [14]
  MIC: 256 µg/mL (≈ 603 µM)
Staphylococcus aureus [15]
  MIC: 32 µg/mL (≈ 75.4 µM)
Staphylococcus aureus [16]
  MIC: 16 µg/mL (≈ 37.7 µM)
Staphylococcus aureus [17]
  MIC: 1020 µg/mL (≈ 2410 µM)
Staphylococcus aureus [18]
  MIC: 1020 µg/mL (≈ 2410 µM)
Staphylococcus aureus [19]
  MIC: 8 µg/mL (≈ 18.9 µM)
Staphylococcus aureus [20]
  MIC: 32 µg/mL (≈ 75.4 µM)
Staphylococcus aureus [21]
  MIC: 8 µg/mL (≈ 18.9 µM)
Staphylococcus aureus [22]
  MIC: 512 µg/mL (≈ 1210 µM)
Staphylococcus aureus [23]
  Activity: 70%
Staphylococcus aureus [24]
  MIC: 512 µg/mL (≈ 1210 µM)
Staphylococcus aureus [25]
  MIC: 1020 µg/mL (≈ 2410 µM)
Staphylococcus aureus [26]
  Activity: inactive
Staphylococcus aureus [27]
  MIC: 512 µg/mL (≈ 1210 µM)
Staphylococcus aureus [28]
  MIC: 16 µg/mL (≈ 37.7 µM)
Staphylococcus aureus [29]
  MIC: 16 µg/mL (≈ 37.7 µM)
Staphylococcus aureus [30]
  MIC: 16 µg/mL (≈ 37.7 µM)
Staphylococcus aureus [31]
  MIC: 256 µg/mL (≈ 603 µM)
